Experimental data as given in ChEMBL document CHEMBL4689842, “EUbOPEN Chemogenomics Library wave 1” (2021).

Legend:
Type in all cases: toxicity, cell-based
Fibroblast [1] = assay: Multiplex assay against human fibroblast
In short: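 Live cells carried four stains from seeding: Hoechst33342, BioTracker Green Microtubule Cytoskeleton Dye, MitoTracker Red and Annexin V Alexa Fluor 680. They were imaged on a CQ1 microscope at 37°C and 5% CO2 after compound addition. Using CellPathfinder machine-learning gating, cells were split into Hoechst high-intensity objects or normal cells, normal cells into healthy, pyknosed or fragmented nuclei, and pyknosed cells into mitotic or apoptotic; tubulin, mitochondrial-mass and membrane-permeability phenotypes are per cents of healthy-nucleus cells.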

Fibroblast [2] = assay: Incucyte cell viability with human fibroblast; details: 10 µM, compound concentration 10 uM; further: filed as whole numbers so only -1 and 0 and 1 occur
U2OS = assay: Incucyte cell viability with U2OS; details: human, 10 µM, compound concentration 10 uM; further: filed as whole numbers so only -1 and 0 and 1 occur
[3] = 12 h, 1 µM, compound concentration 1 uM, replicate 1
[4] = 12 h, 1 µM, compound concentration 1 uM, replicate 2
[5] = 12 h, 10 µM, compound concentration 10 uM, replicate 1
[6] = 12 h, 10 µM, compound concentration 10 uM, replicate 2
[7] = 24 h, 1 µM, compound concentration 1 uM, replicate 1
[8] = 24 h, 1 µM, compound concentration 1 uM, replicate 2
[9] = 24 h, 10 µM, compound concentration 10 uM, replicate 1
[10] = 24 h, 10 µM, compound concentration 10 uM, replicate 2
[11] = 48 h, 1 µM, compound concentration 1 uM, replicate 1
[12] = 48 h, 1 µM, compound concentration 1 uM, replicate 2
[13] = 48 h, 10 µM, compound concentration 10 uM, replicate 1
[14] = 48 h, 10 µM, compound concentration 10 uM, replicate 2
[15] = 6 h, replicate number 1, timepoint 6 hours
[16] = 12 h, replicate number 1, timepoint 12 hours
[17] = 18 h, replicate number 1, timepoint 18 hours
[18] = 24 h, replicate number 1, timepoint 24 hours

## Cc1nc(Cc2cccc(C(F)(F)F)c2)sc1-c1ccc(C(N)=O)nc1 [TP-024n]
Fibroblast [1]; [3]
  Population Apoptotic (%): 59%
  Population Fragmented Nuclei (%): 16%
  Population Healthy Nuclei (%): 45%
  Population Hoechst High Intensity Objects (%): 11%
  Population Membrane Permeable-Phenotype (%): 23%
  Population Mitochondria Different-Phenotype (%): 3%
  Population Mitotic Cells (%): 40%
  Population Normal (%): 88%
  Population Pyknosed Nuclei (%): 37%
  Population Tubulin-Different-Phenotype (%): 33%
  Total Cell Count: 125
Fibroblast [1]; [4]
  Population Apoptotic (%): 50%
  Population Fragmented Nuclei (%): 0%
  Population Healthy Nuclei (%): 94%
  Population Membrane Permeable-Phenotype (%): 2%
  Population Mitochondria Different-Phenotype (%): 18%
  Population Mitotic Cells (%): 50%
  Population Pyknosed Nuclei (%): 5%
  Population Tubulin-Different-Phenotype (%): 16%
  Total Cell Count: 130
Fibroblast [1]; [5]
  Population Apoptotic (%): 63%
  Population Fragmented Nuclei (%): 25%
  Population Healthy Nuclei (%): 37%
  Population Hoechst High Intensity Objects (%): 14%
  Population Membrane Permeable-Phenotype (%): 2%
  Population Mitochondria Different-Phenotype (%): 16%
  Population Mitotic Cells (%): 36%
  Population Normal (%): 86%
  Population Pyknosed Nuclei (%): 36%
  Population Tubulin-Different-Phenotype (%): 67%
  Total Cell Count: 150
Fibroblast [1]; [6]
  Population Apoptotic (%): 66%
  Population Fragmented Nuclei (%): 17%
  Population Healthy Nuclei (%): 67%
  Population Hoechst High Intensity Objects (%): 4%
  Population Membrane Permeable-Phenotype (%): 9%
  Population Mitochondria Different-Phenotype (%): 21%
  Population Mitotic Cells (%): 33%
  Population Normal (%): 95%
  Population Pyknosed Nuclei (%): 14%
  Population Tubulin-Different-Phenotype (%): 11%
  Total Cell Count: 44
Fibroblast [1]; [7]
  Population Apoptotic (%): 46%
  Population Fragmented Nuclei (%): 17%
  Population Healthy Nuclei (%): 51%
  Population Hoechst High Intensity Objects (%): 11%
  Population Membrane Permeable-Phenotype (%): 31%
  Population Mitochondria Different-Phenotype (%): 1%
  Population Mitotic Cells (%): 53%
  Population Normal (%): 88%
  Population Pyknosed Nuclei (%): 32%
  Population Tubulin-Different-Phenotype (%): 29%
  Total Cell Count: 113
Fibroblast [1]; [8]
  Population Apoptotic (%): 50%
  Population Fragmented Nuclei (%): 5%
  Population Healthy Nuclei (%): 91%
  Population Hoechst High Intensity Objects (%): 5%
  Population Membrane Permeable-Phenotype (%): 1%
  Population Mitochondria Different-Phenotype (%): 7%
  Population Mitotic Cells (%): 50%
  Population Normal (%): 95%
  Population Pyknosed Nuclei (%): 3%
  Population Tubulin-Different-Phenotype (%): 15%
  Total Cell Count: 126
Fibroblast [1]; [9]
  Population Apoptotic (%): 64%
  Population Fragmented Nuclei (%): 19%
  Population Healthy Nuclei (%): 57%
  Population Hoechst High Intensity Objects (%): 13%
  Population Membrane Permeable-Phenotype (%): 5%
  Population Mitochondria Different-Phenotype (%): 12%
  Population Mitotic Cells (%): 35%
  Population Normal (%): 86%
  Population Pyknosed Nuclei (%): 23%
  Population Tubulin-Different-Phenotype (%): 58%
  Total Cell Count: 152
Fibroblast [1]; [10]
  Population Apoptotic (%): 44%
  Population Fragmented Nuclei (%): 14%
  Population Healthy Nuclei (%): 58%
  Population Hoechst High Intensity Objects (%): 2%
  Population Membrane Permeable-Phenotype (%): 25%
  Population Mitochondria Different-Phenotype (%): 32%
  Population Mitotic Cells (%): 55%
  Population Normal (%): 97%
  Population Pyknosed Nuclei (%): 26%
  Population Tubulin-Different-Phenotype (%): 22%
  Total Cell Count: 60
Fibroblast [1]; [11]
  Population Apoptotic (%): 52%
  Population Fragmented Nuclei (%): 21%
  Population Healthy Nuclei (%): 58%
  Population Hoechst High Intensity Objects (%): 19%
  Population Membrane Permeable-Phenotype (%): 22%
  Population Mitochondria Different-Phenotype (%): 1%
  Population Mitotic Cells (%): 47%
  Population Normal (%): 80%
  Population Pyknosed Nuclei (%): 20%
  Population Tubulin-Different-Phenotype (%): 31%
  Total Cell Count: 116
Fibroblast [1]; [12]
  Population Apoptotic (%): 33%
  Population Fragmented Nuclei (%): 16%
  Population Healthy Nuclei (%): 80%
  Population Hoechst High Intensity Objects (%): 11%
  Population Membrane Permeable-Phenotype (%): 12%
  Population Mitochondria Different-Phenotype (%): 0%
  Population Mitotic Cells (%): 66%
  Population Normal (%): 88%
  Population Pyknosed Nuclei (%): 3%
  Population Tubulin-Different-Phenotype (%): 35%
  Total Cell Count: 98
Fibroblast [1]; [13]
  Population Apoptotic (%): 77%
  Population Fragmented Nuclei (%): 19%
  Population Healthy Nuclei (%): 64%
  Population Hoechst High Intensity Objects (%): 9%
  Population Membrane Permeable-Phenotype (%): 11%
  Population Mitochondria Different-Phenotype (%): 15%
  Population Mitotic Cells (%): 22%
  Population Normal (%): 90%
  Population Pyknosed Nuclei (%): 16%
  Population Tubulin-Different-Phenotype (%): 44%
  Total Cell Count: 148
Fibroblast [1]; [14]
  Population Apoptotic (%): 25%
  Population Fragmented Nuclei (%): 27%
  Population Healthy Nuclei (%): 68%
  Population Hoechst High Intensity Objects (%): 10%
  Population Membrane Permeable-Phenotype (%): 5%
  Population Mitochondria Different-Phenotype (%): 7%
  Population Mitotic Cells (%): 75%
  Population Normal (%): 89%
  Population Pyknosed Nuclei (%): 3%
  Population Tubulin-Different-Phenotype (%): 52%
  Total Cell Count: 124
Fibroblast [2]; [15]
  Growth Rate: 0
Fibroblast [2]; [16]
  Growth Rate: 0
Fibroblast [2]; [17]
  Growth Rate: 0
Fibroblast [2]; [18]
  Growth Rate: 0
U2OS; [15]
  Growth Rate: 0
U2OS; [16]
  Growth Rate: 0
U2OS; [17]
  Growth Rate: 0
U2OS; [18]
  Growth Rate: 0
